What was measured:
MCF7 = assay: Concentration required for the 50% inhibition of human breast cancer (MCF-7) cell line growth; assay type: functional, cell-based
MKN-45 = assay: Concentration required for the 50% inhibition of human stomach cancer (MKN45) cell line growth; assay type: functional, cell-based
NUGC-3 = assay: Concentration required for the 50% inhibition of human stomach cancer (NUGC3) cell line growth; assay type: functional, cell-based
MES-SA = assay: Concentration required for the 50% inhibition of human uterine cancer (MESSA) cell line growth; assay type: functional, cell-based
A549 = assay: Concentration required for the 50% inhibition of human lung caner (A549) cell line growth; assay type: functional, cell-based
Tubulin beta-1 chain = Tubulin beta-1 chain (Homo sapiens, UniProt Q9H4B7); assay: Inhibition of tubulin polymerization
Procedure, shortened: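 MAP-rich tubulin at 2 mg/mL in 100 mM PIPES (pH 6.9), 2 mM MgCl2, 1 mM GTP, 2% (v/v) DMSO with compound. Turbidity read at 350 nm, 37 °C, every 30 s for 30 min. Area under curve scaled between untreated control (100%) and 10 μM colchicine (0%). IC50 by nonlinear regression, at least three experiments.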

Chain of Tubulin beta-1 chain (Q9H4B7 whole entry): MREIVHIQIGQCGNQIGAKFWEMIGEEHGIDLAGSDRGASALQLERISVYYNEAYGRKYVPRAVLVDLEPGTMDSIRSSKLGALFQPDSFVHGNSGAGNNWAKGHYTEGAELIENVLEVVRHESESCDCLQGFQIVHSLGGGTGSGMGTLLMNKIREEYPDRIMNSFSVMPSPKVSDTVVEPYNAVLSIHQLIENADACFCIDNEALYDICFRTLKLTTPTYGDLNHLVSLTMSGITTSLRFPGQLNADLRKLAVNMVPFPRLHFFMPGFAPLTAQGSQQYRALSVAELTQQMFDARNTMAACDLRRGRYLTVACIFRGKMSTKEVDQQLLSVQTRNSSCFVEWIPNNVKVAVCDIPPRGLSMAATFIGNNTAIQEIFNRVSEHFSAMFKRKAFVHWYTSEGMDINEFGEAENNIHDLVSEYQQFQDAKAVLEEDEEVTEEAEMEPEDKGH

IC50 (MCF7)	IC50 (MKN-45)	IC50 (A549)	Compound	IC50 (NUGC-3)	IC50 (MES-SA)	IC50 (Tubulin beta-1 chain)
9060 nM	487 nM	6500 nM	COc1cc(C(=O)c2c[nH]c3cccc(OC)c23)cc(OC)c1OC	3360 nM	9390 nM	
> 10000 nM	> 10000 nM	> 10000 nM	COc1ccc2c(ccn2C(=O)c2ccc3c(c2)OCO3)c1	> 10000 nM	> 10000 nM	
			COc1ccc2c(c1)cc(C)n2C(=O)c1cc(OC)c(OC)c(OC)c1			3310 nM
			COc1ccc2c(ccn2C(=O)c2cc(OC)c(OC)c(OC)c2)c1			3760 nM
			COc1ccc2c(C(=O)c3cc(OC)c(OC)c(OC)c3)c(C)[nH]c2c1			900 nM
7 nM	4 nM	23 nM	COc1ccc2c(C(=O)c3cc(OC)c(OC)c(OC)c3)c[nH]c2c1	1 nM	4 nM	2180 nM
			COc1cc(OC)cc(C(=O)c2c[nH]c3cc(OC)ccc23)c1			2690 nM

Compound	IC50 (MCF7)	IC50 (MKN-45)	IC50 (A549)	IC50 (NUGC-3)	IC50 (MES-SA)	IC50 (Tubulin beta-1 chain)
COc1ccc(/C=C\c2cc(OC)c(OC)c(OC)c2)cc1O [COMBRETASTATIN A4]	8 nM	82 nM	117 nM	> 10000 nM	13 nM	
COc1ccc2[nH]cc(C(=O)c3cc(OC)c(OC)c(OC)c3)c2c1	639 nM	326 nM	614 nM	360 nM	884 nM	

Source: ChEMBL document CHEMBL1138678, “Concise synthesis and structure-activity relationships of combretastatin A-4 analogues, 1-aroylindoles and 3-aroylindoles, as novel classes of potent antitubulin agents” (J Med Chem, 2004)
